What was measured:
[1] = target: T1, G-protein coupled receptor 39 (Homo sapiens, UniProt O43194); experiment: Agonist activity at human GPR39 expressed in HEK293 cells by IP1 assay; format: functional, cell-based
T1 sequence (O43194 whole entry): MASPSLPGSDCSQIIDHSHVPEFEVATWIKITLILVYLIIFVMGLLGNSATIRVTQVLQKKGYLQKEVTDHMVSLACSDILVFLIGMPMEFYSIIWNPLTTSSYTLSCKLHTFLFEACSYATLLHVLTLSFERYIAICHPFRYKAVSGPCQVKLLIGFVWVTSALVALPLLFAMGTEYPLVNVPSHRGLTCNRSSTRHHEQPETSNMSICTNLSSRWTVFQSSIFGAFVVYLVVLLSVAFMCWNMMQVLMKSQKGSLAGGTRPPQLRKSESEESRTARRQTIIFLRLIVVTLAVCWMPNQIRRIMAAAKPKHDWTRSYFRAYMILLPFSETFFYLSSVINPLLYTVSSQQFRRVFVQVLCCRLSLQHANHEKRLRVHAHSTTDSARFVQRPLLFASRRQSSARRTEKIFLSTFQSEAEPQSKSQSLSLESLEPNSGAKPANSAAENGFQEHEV
Summary of the method: (§1)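 Gαq signalling read as inositol-1-phosphate (IP1) accumulation in HEK293 cells overexpressing human, mouse or rat GPR39. EC50 taken from an 11-point dose–response curve run in triplicate. Replicates range from 1 to 4, with standard deviation where available.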

[2] = target: T2, G-protein coupled receptor 39 (Mus musculus, UniProt Q5U431); experiment: Agonist activity at mouse GPR39 expressed in HEK293 cells by IP1 assay; format: functional, cell-based; summary of the method: as §1
T2 sequence (Q5U431 whole entry): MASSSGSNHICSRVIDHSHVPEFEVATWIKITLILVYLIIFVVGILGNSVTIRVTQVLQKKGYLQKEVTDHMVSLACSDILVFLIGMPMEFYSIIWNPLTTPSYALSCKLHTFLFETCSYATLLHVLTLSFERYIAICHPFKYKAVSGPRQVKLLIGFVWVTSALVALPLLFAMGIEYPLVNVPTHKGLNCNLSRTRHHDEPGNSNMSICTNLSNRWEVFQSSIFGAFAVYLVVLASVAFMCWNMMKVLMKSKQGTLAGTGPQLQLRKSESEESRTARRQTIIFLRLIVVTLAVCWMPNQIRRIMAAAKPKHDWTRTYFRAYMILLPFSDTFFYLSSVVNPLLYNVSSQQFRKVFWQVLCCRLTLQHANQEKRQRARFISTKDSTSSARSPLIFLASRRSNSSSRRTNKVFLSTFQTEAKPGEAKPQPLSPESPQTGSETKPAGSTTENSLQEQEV

[3] = Hepatic clearance in rat liver microsomes; format: ADME
Summary of the method: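 Predicted hepatic clearance calculated from intrinsic clearance in rat liver microsomes.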

[4] = target: T3, Protein Gpr39 (Rattus norvegicus, UniProt A6QR73); experiment: Agonist activity at rat GPR39 expressed in HEK293 cells by IP1 assay; format: functional, cell-based; summary of the method: as §1
T3 sequence (A6QR73 whole entry): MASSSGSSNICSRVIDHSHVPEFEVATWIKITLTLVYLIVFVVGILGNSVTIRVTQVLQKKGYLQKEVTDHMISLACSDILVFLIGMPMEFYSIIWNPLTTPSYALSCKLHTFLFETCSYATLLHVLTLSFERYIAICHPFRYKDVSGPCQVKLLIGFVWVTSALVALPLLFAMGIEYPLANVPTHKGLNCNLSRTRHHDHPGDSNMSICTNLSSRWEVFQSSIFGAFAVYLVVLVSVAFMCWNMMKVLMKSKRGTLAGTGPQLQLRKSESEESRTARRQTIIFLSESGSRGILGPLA

[5] = target: T1, G-protein coupled receptor 39; experiment: Agonist activity at human GPR39 expressed in HEK293 cells by cAMP assay; format: functional, cell-based
Summary of the method: (§2)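 cAMP accumulation (Gαs signalling) in HEK293 cells overexpressing human GPR39. Dose–response curve run in triplicate, 1–16 replicates. EC50 derived from the curve. Percent efficacy is expressed relative to the cAMP response to 25 μM forskolin.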

[6] = target: T4, G-protein coupled receptor 39 (Homo sapiens) (UniProt O43194); experiment: Agonist activity at human GPR39 expressed in HEK293 cells by cAMP assay relative to forskolin; format: functional, cell-based; summary of the method: as §2
T4 sequence (whole entry): T1 sequence (O43194 whole entry)

[7] = Induction of GLP1 secretion in mouse STC1 cells incubated for 2 hrs by fluorescent bead based ELISA method; format: functional, cell-based; conditions: STC-1, 2 h
Summary of the method: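 Mouse enteroendocrine STC-1 cells, which express endogenous GPR39, were assayed for GLP-1 secretion over a dose–response run in triplicate. Maximal activity is expressed as fold increase in GLP-1 over the DMSO control.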

[8] = Protection against cytokine-induced cell death in rat INS-1E cells assessed as caspase 3/7 activity; format: functional, cell-based
Summary of the method: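 Rat insulinoma INS-1E cells (beta-cell phenotype) were treated with cytokines to induce cell death. Caspase 3/7 activity was the read-out. Dose–response run in triplicate.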

[9] = Permeability from apical to basolateral side in human Caco2 cells; format: ADME, cell-based; conditions: Caco-2, read-out: permeability
[10] = tested on: Mus musculus; experiment: Increase in GLP1 level in C57BL/6 mouse at 30 mg/kg, po concurrently dosed with 3 mg/kg, po DPP4 inhibitor PKF275-055 followed by glucose challenge after 1 hr post drug dose; format: functional
Summary of the method: (§3)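 Male C57BL/6 mice were dosed orally with compound together with a DPP-IV inhibitor. After 1 h they were challenged with oral glucose at 3 g/kg. Active GLP-1 and plasma exposure were measured 30 min later. One-way ANOVA with Dunnett's post-test against the vehicle group.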

[11] = Plasma concentration in C57BL/6 mouse at 30 mg/kg, po concurrently dosed with 3 mg/kg, po DPP4 inhibitor PKF275-055 followed by glucose challenge after 1 hr post drug dose; format: ADME, organism-based; summary of the method: as §3
[12] = Aqueous solubility at pH 6.8; format: physicochemical
[13] = target: T1, G-protein coupled receptor 39; experiment: Agonist activity at human GPR39 by IP1 assay; format: functional; summary of the method: as §1
[14] = target: T3, Protein Gpr39; experiment: Agonist activity at rat GPR39 by IP1 assay; format: functional; summary of the method: as §1
[15] = target: T2, G-protein coupled receptor 39; experiment: Agonist activity at mouse GPR39 by IP1 assay; format: functional; summary of the method: as §1
[16] = Clearance in Sprague-Dawley rat at 2 mg/kg, iv administered as single dose; format: ADME, organism-based; parameters: dose 2 mg/kg, route intravenous; conditions: in vivo
Summary of the method: (§4)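 Sprague–Dawley rats received a single iv dose of 2 mg/kg or an oral dose of 5 mg/kg. Vehicle was 10% NMP, 30% PEG200 and 5% Solutol in water. Clearance was taken from the iv arm and bioavailability from the oral arm.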

[17] = Oral bioavailability in Sprague-Dawley rat at 5 mg/kg; format: ADME, organism-based; conditions: in vivo; summary of the method: as §4
[18] = Protein binding in rat plasma; format: ADME, cell-free; conditions: read-out: PPB (converted)
[19] = Protein binding in mouse plasma; format: ADME, cell-free; conditions: read-out: PPB (converted)
[20] = target: Growth hormone secretagogue receptor type 1 (Homo sapiens, UniProt Q92847); experiment: Binding affinity to human ghrelin receptor
[21] = target: Neurotensin receptor type 1 (Homo sapiens, UniProt P30989); experiment: Binding affinity to human neurotensin 1 receptor
[22] = Cmax in C57BL/6 mouse at 10 mg/kg, po administered as single dose after 1 to 1.5 hrs by LC/MS/MS method; format: ADME, organism-based; parameters: dose 10 mg/kg, route oral; conditions: in vivo
[23] = Cmax in C57BL/6 mouse at 30 mg/kg, po administered as single dose after 1 to 1.5 hrs by LC/MS/MS method; format: ADME, organism-based; parameters: dose 30 mg/kg, route oral; conditions: in vivo
[24] = Cmax in C57BL/6 mouse at 100 mg/kg, po administered as single dose after 1 to 1.5 hrs by LC/MS/MS method; format: ADME, organism-based; parameters: dose 100 mg/kg, route oral; conditions: in vivo
[25] = Half life in C57BL/6 mouse at 10 mg/kg, po administered as single dose by LC/MS/MS method; format: ADME, organism-based; parameters: dose 10 mg/kg, route oral; conditions: in vivo
Summary of the method: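 Male C57BL/6 mice, separate study with a single 10 mg/kg dose. Half-life calculated from the plasma concentration profile.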

Chain of Growth hormone secretagogue receptor type 1 (Q92847 whole entry): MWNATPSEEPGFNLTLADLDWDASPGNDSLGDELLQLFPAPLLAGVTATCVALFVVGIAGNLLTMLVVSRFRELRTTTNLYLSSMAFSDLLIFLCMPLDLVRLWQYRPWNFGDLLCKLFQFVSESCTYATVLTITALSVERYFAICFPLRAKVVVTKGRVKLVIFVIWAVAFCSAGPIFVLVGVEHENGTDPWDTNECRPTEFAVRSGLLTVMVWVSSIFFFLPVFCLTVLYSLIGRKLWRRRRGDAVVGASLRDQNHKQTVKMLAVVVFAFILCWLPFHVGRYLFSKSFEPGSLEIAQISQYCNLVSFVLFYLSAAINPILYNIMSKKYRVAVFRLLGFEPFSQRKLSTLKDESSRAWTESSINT
Chain of Neurotensin receptor type 1 (P30989 whole entry): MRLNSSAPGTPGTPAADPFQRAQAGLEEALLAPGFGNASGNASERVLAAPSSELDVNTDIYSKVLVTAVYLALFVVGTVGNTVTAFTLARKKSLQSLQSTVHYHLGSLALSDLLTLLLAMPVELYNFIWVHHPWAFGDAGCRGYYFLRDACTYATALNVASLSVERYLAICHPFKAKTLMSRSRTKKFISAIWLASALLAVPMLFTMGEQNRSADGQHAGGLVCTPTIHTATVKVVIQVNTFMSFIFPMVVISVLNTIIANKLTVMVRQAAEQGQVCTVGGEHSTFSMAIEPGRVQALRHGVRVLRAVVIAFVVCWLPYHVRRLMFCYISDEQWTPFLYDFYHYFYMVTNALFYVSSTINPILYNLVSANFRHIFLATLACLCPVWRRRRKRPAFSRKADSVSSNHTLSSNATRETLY

`CNc1nc(NCc2ccc(Cl)cc2)cc(-c2ccccn2)n1` showed an EC50 [1] of 0.015 µM and an EC50 [2] of 0.003 µM.

`CNc1nc(NCc2ccc(NC(C)=O)cc2F)cc(-c2ccccn2)n1` gave a CLhep predicted [3] of 25.9 mL/min/kg, an EC50 [1] of 0.001 µM and an EC50 [4] of 0.0006 µM. For the same compound, the EC50 [5] was 0.35 µM, the Efficacy [6] was 55% and the EC50 [7] was 0.2 µM. The EC50 [8] was 0.04 µM.

With `CNc1nc(NCC(C)(C)C)cc(-c2ccccn2)n1` the EC50 [1] was 0.073 µM and the EC50 [2] was 0.365 µM.

`CNc1nc(NCc2ccc(NS(C)(=O)=O)cc2)cc(-c2ccccn2)n1` showed a CLhep predicted [3] of 33.6 mL/min/kg, an EC50 [1] of 0.003 µM and an EC50 [2] of 0.008 µM. The EC50 [4] was 0.003 µM, the EC50 [5] was 0.18 µM and the Efficacy [6] was 55%. The EC50 [7] was 1.3 µM, the EC50 [8] was 0.4 µM and the Papp A→B [9] was 6.9 ×10⁻⁶ cm/s. The “fold change (FC)” value [10] was under 2 and the concentration at 1 h [11] was 2000 nM.

Compound `O=S(=O)(NC[C@H]1CC[C@H](CNc2nc(NC3CC3)cc(-c3ccccn3)n2)CC1)c1cccc(F)c1` has a CLhep predicted [3] of 51.2 mL/min/kg, a solubility [12] of under 5 µM and an EC50 [13] of 0.202 µM. It also gave an EC50 [14] of 0.012 µM and an EC50 [15] of 0.004 µM.

`CNc1nc(NCc2ccncc2)cc(-c2ccccn2)n1` showed an EC50 [1] of 0.087 µM and an EC50 [2] of 0.304 µM.

For `CC(C)(C)CNc1nc(NCC2CC2)cc(-c2ccccn2)n1`, the EC50 [1] was 5 µM and the EC50 [2] was 1.5 µM.

`c1ccc(-c2cc(NCC3CC3)ncn2)nc1` showed an EC50 [1] of 22 µM and an EC50 [2] of 10 µM.

`CNc1nc(NCc2ccc(Cl)cc2Cl)cc(-c2ccccn2)n1` showed a CLhep predicted [3] of over 52.3 mL/min/kg, an EC50 [1] of 0.0008 µM and an EC50 [2] of 0.0005 µM.

With `FC(F)(F)CNc1nc(NCc2ccc(Cl)cc2)cc(-c2ccccn2)n1` the CLhep predicted [3] was over 52.3 mL/min/kg, the EC50 [1] was 0.06 µM and the EC50 [2] was 0.001 µM.

`O=S(=O)(NC[C@H]1CC[C@H](CNc2cc(-c3ccccn3)nc(NC3CC3)n2)CC1)c1cccc(F)c1` showed an EC50 [13] of 0.011 µM, an EC50 [14] of 0.001 µM and an EC50 [15] of 0.003 µM. It also gave a clearance [16] of 42 mL/min/kg and a bioavailability [17] of 25%.

Compound `COCCNc1nc(NCC2CC2)cc(-c2ccccn2)n1` has an EC50 [1] of 2.2 µM and an EC50 [2] of 10 µM.

`CNc1nc(NCc2ccc(NS(C)(=O)=O)cc2Cl)cc(-c2ccccn2)n1` gave a CLhep predicted [3] of 41.3 mL/min/kg, an EC50 [13] of 0.0008 µM and an EC50 [14] of 0.0004 µM. It also gave an EC50 [1] of 0.0008 µM, an EC50 [4] of 0.0004 µM and an EC50 [5] of 0.06 µM. The Efficacy [6] was 64%, the EC50 [7] was 0.06 µM and the EC50 [8] was 0.02 µM. For the same compound, the fraction unbound [18] was 0.007, the fraction unbound [19] was 0.009 and the IC50 [20] was over 30 µM. For the same compound, the IC50 [21] was over 30 µM, the Cmax [22] was 1400 nM and the Cmax [23] was 6100 nM. For the same compound, the Cmax [24] was 25300 nM, the half-life [25] was 7 h and the “fold change (FC)” value [10] was 6. For the same compound, the concentration at 1 h [11] was 1600 nM.
